Measured values: PMC10519257 (Journal of Enzyme Inhibition and Medicinal Chemistry, 2023)
Ends that are not written are not given here.

How the values were obtained:
Serum stability = format: in vitro ADME, human
How it was run: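 Test compound in water (1 mg/mL stock) diluted to 0.1 mg/mL in phosphate buffer pH 7.2, then added to serum from one 40th-week pregnant donor (oxytocinase-rich) and incubated at 37 °C with a reference peptide as internal standard. Aliquots at 1, 3, 5, 20, 24, 48 h were quenched in H2O/CH3CN (1:1) with 0.1% TFA, held 5 min at 0 °C and centrifuged.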

[1] = Stability in phosphate buffer pH 7.2; format: physicochemical
How it was run: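 Peptides were incubated at 37 °C in phosphate buffer at pH 7.2 without serum. Remaining peptide was sampled at 1, 3, 5, 20, 24 and 48 h and measured by RP-HPLC-MS.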

rat mammary gland = details: cited from earlier work
isolated uterus = details: rat isolated uterus; cited from earlier work

Row | Molecule | half-life (Serum stability; human, serum) [h] | time after which not detectable by analytical RP-HPLC (Serum stability; woman serum at 40th week of pregnancy, 37 °C) [h] | half-life [1] [h] | contractile activity (rat mammary gland) | contractile activity (isolated uterus)
1 | CC[C@H](C)[C@@H]1NC(=O)[C@H](Cc2ccc(O)cc2)NC(=O)[C@@H](N)CSSC[C@@H](C(=O)N2CCC[C@H]2C(=O)N[C@@H](CC(C)C)C(=O)NCC(N)=O)NC(=O)[C@H](CC(N)=O)NC(=O)[C@H](CCC(N)=O)NC1=O [OT, Oxytocin] | 16 | 48 | 24 |  | 
2 | (1,6-di-alanine)-oxytocin (AYIQNAPLG; ends and bridges not checked; UniProt P01178 20-28, looked up, variant C1A C6A) [[Ala(1,6)]OT] |  |  |  | devoid of any contractile activity | devoid of any contractile activity
3 | (1,6-di-serine)-oxytocin (SYIQNSPLG; ends and bridges not checked; UniProt P01178 20-28, looked up, variant C1S C6S) [[Ser(1,6)]OT] |  |  |  | devoid of any contractile activity | devoid of any contractile activity
